Experimental data published in ChEMBL document CHEMBL3407409, “Synthesis of diethyl 4-substituted-2,6-dimethyl-1,4-dihydropyridine-3,5-dicarboxylates as a new series of inhibitors against yeast α-glucosidase” (Eur J Med Chem, 2015).
Activity calls are given as the source filed them. No cut-off for these calls is given here.

What was measured:
Alpha-glucosidase MAL12 [1] = target: T1, Alpha-glucosidase MAL12 (Saccharomyces cerevisiae S288c, UniProt P53341); test: Inhibition of Saccharomyces cerevisiae alpha-glucosidase using p-nitrophenyl alpha-D-glucopyranoside as substrate preincubated for 15 mins measured up to 30 mins by spectrophotometry
T1 sequence (P53341 whole entry): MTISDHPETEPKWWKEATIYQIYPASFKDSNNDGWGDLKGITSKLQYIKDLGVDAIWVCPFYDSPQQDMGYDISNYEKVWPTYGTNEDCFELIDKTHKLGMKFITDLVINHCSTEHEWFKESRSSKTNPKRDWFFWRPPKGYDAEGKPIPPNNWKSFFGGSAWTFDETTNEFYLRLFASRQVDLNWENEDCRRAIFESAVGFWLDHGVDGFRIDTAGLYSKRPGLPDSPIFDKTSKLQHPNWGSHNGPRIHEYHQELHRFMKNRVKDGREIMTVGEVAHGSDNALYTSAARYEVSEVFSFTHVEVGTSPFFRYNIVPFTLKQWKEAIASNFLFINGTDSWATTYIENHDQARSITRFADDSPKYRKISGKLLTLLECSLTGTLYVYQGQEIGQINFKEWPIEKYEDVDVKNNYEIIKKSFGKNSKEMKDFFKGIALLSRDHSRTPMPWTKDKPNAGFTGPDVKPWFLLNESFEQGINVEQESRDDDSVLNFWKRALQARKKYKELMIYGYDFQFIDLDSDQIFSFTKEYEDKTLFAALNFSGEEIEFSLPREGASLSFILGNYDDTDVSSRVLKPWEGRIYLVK
Outline: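 Yeast enzyme 0.2 U/mL held with graded inhibitor levels for 15 min at 37 °C in 0.1 M phosphate buffer pH 6.8, DMSO 7% final; p-nitrophenyl α-D-glucopyranoside 0.7 mM final added, A400 followed up to 30 min. DMSO-only control; % inhibition = 100 − (OD test/OD control) × 100.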

3T3 = test: Cytotoxicity against […] 3T3 cells by MTT assay; assay type: cell-based; conditions: Mus musculus, NIH3T3
Outline: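 […] fibroblast 3T3 cells (2×10^5 cells/mL) grown overnight at 37 °C under CO2, then given serial dilutions (100–12.5 µg/mL) in DMEM with 5% FBS and penicillin/streptomycin. MTT (2 mg/mL in PBS) added for 4 h. Formazan dissolved in DMSO and read at 540 nm; viability taken as the OD ratio.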

Serpentes = test: Inhibition of snake venom phosphodiesterase-1 using bis-(p-nitropheny1) phosphate as substrate preincubated for 30 mins by spectrophotometry
Outline: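 Snake venom enzyme, 0.000742 U/well final, in 33 mM Tris–HCl pH 8.8 with 30 mM Mg-acetate. Pre-incubated 30 min with test samples. Substrate bis-(p-nitrophenyl) phosphate at 0.33 mM. Rate of p-nitrophenol release (change in OD/min) followed at 410 nm, 37 °C, in microplate format. Cysteine and EDTA used as positive controls. Run in triplicate.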

[2] = target: Carbonic anhydrase 2 (Bos taurus) (UniProt P00921); test: Inhibition of purified bovine erythrocyte carbonic anhydrase 2 using 4-PNA as substrate preincubated for 15 mins by spectrophotometry
Sequence of Carbonic anhydrase 2 (Bos taurus) (P00921 2-260 limits assumed): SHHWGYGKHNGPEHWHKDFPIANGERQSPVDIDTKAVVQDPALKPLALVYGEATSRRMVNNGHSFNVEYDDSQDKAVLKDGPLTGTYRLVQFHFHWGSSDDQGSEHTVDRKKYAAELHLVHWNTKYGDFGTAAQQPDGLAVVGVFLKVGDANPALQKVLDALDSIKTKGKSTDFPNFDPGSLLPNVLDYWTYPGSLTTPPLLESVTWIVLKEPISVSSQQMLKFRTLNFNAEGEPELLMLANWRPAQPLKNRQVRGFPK
Outline: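 Bovine erythrocyte CA-II (0.1 mg/mL stock) in 20 mM HEPES-Tris pH 7.4, DMSO 10% final, preincubated with compound for 15 min. Reaction started with 0.7 mM 4-nitrophenyl acetate (in ethanol). 4-Nitrophenol read at 400 nm each minute for 30 min. Triplicates at several concentrations.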

[3] = target: Oligo-1,6-glucosidase IMA1 (Saccharomyces cerevisiae S288c) (UniProt P53051); test: Ratio of acarbose IC50 to compound IC50 for Saccharomyces cerevisiae alpha-glucosidase using p-nitrophenyl alpha-D-glucopyranoside as substrate preincubated for 15 mins measured up to 30 mins by spectrophotometry
Sequence of Oligo-1,6-glucosidase IMA1 (Saccharomyces cerevisiae S288c) (P53051 whole entry): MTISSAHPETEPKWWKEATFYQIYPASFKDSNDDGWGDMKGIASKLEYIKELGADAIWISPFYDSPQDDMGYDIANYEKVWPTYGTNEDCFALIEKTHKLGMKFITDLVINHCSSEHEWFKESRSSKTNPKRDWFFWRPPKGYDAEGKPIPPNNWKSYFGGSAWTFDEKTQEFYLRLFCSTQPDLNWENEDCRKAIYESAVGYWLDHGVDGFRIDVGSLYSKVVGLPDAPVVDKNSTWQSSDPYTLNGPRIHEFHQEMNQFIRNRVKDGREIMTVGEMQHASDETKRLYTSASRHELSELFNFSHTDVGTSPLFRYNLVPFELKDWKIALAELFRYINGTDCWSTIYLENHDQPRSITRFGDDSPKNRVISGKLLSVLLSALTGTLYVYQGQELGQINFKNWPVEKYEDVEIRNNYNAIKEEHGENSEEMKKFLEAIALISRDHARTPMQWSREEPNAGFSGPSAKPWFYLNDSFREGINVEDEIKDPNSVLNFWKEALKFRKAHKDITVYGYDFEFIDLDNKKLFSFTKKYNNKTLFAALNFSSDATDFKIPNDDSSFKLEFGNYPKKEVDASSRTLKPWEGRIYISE

Alpha-glucosidase MAL12 [4] = target: T1, Alpha-glucosidase MAL12; test: Competitive inhibition of Saccharomyces cerevisiae alpha-glucosidase using p-nitrophenyl alpha-D-glucopyranoside as substrate preincubated for 15 mins by Lineweaver-Burk plot method
[5] = target: T2, Beta-glucuronidase (Homo sapiens) (UniProt P08236); test: Inhibition of beta-glucuronidase (unknown origin) using p-nitrophenyl-beta-D-glucuronide as substrate preincubated for 30 mins by spectrophotometry
T2 sequence (whole entry): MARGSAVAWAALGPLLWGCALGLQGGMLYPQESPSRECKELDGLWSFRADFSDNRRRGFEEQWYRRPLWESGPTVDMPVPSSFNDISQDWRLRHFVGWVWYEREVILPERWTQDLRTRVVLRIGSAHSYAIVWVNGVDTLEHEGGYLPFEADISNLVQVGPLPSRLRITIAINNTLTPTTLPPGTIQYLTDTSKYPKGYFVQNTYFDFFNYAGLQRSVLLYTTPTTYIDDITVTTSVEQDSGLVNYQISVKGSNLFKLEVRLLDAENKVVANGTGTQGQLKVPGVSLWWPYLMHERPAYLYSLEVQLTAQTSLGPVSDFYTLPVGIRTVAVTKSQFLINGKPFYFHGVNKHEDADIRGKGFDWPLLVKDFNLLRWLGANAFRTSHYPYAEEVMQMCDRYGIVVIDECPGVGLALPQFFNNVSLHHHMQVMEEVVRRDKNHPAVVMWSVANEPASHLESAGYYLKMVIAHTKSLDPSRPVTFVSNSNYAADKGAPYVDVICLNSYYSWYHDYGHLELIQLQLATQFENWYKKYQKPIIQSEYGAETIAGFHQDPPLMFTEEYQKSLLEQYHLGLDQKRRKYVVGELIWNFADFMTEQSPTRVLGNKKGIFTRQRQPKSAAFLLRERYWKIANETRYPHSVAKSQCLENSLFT
Outline: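 Enzyme (1 U) in 0.1 M acetate buffer held with compound (DMSO 2% final) at 37 °C for 30 min. Then 0.4 mM p-nitrophenyl-β-D-glucuronide added and p-nitrophenol read at 405 nm. Run in triplicate.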

[6] = target: Oligo-1,6-glucosidase IMA1 (Saccharomyces cerevisiae S288c) (UniProt P53051); test: Non-competitive inhibition of Saccharomyces cerevisiae alpha-glucosidase using p-nitrophenyl alpha-D-glucopyranoside as substrate preincubated for 15 mins by Dixon plot method
Outline: (§1)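 Kinetics on the yeast enzyme: 1/rate plotted against 1/substrate (Lineweaver-Burk) at several inhibitor levels, e.g. 60, 70 and 80 µM, to see effects on Km and Vmax. Ki taken from a replot of Lineweaver-Burk slopes against inhibitor concentration and checked by Dixon plot (1/rate against inhibitor concentration). Points are the mean of three experiments.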

Alpha-glucosidase MAL12 [7] = target: T1, Alpha-glucosidase MAL12; test: Non-competitive inhibition of Saccharomyces cerevisiae alpha-glucosidase using p-nitrophenyl alpha-D-glucopyranoside as substrate preincubated for 15 mins by Lineweaver-Burk plot method; outline: as §1

Structure (SMILES)	IC50 (Alpha-glucosidase MAL12 [1]) [µM]	IC50 (3T3) [µM]	inhibition (Serpentes) [%]	inhibition [2]	Ratio IC50 [3]	Ki (Alpha-glucosidase MAL12 [4]) [µM]	inhibition [5]	inhibition [6]	Ki (Alpha-glucosidase MAL12 [7]) [µM]
CCOC(=O)C1=C(C)NC(C)=C(C(=O)OCC)C1c1ccc(C)cc1	118	> 30	–	–	–	–	–	–	–
CCOC(=O)C1=C(C)NC(C)=C(C(=O)OCC)C1c1ccc([N+](=O)[O-])cc1	51	> 30	20.3	9.7%	18	66	14.1%	–	–
CCOC(=O)C1=C(C)NC(C)=C(C(=O)OCC)C1c1ccc(SC)cc1	97.4	> 30	–	–	–	–	–	–	–
CCOC(=O)C1=C(C)NC(C)=C(C(=O)OCC)C1c1cccs1	74.3	> 30	8	inactive	–	–	inactive	–	–
CCOC(=O)C1=C(C)NC(C)=C(C(=O)OCC)C1c1ccccc1F	60.2	> 30	–	–	–	–	–	–	–
CCCCC1C(C(=O)OCC)=C(C)NC(C)=C1C(=O)OCC	122	–	–	–	–	–	–	–	–
CCOC(=O)C1=C(C)NC(C)=C(C(=O)OCC)C1c1ccc(OCC)cc1	124	> 30	–	–	–	–	–	–	–
CCOC(=O)C1=C(C)NC(C)=C(C(=O)OCC)C1c1ccc(O)c(O)c1	274	28.6	–	–	–	–	–	–	–
CCOC(=O)C1=C(C)NC(C)=C(C(=O)OCC)C1CCc1ccccc1	112	26.7	–	–	–	–	–	–	–
CCOC(=O)C1=C(C)NC(C)=C(C(=O)OCC)C1c1ccc(Cl)cc1	72.4	27.9	–	–	–	–	–	–	–
CCOC(=O)C1=C(C)NC(C)=C(C(=O)OCC)C1c1ccc(OC)cc1	65.1	> 30	8.1	inactive	–	–	12.4%	–	–
CCOC(=O)C1=C(C)NC(C)=C(C(=O)OCC)C1c1cccc([N+](=O)[O-])c1	35	> 30	11.4	11.7%	26	–	22.3%	Active	25
